Assay results published in ChEMBL document CHEMBL4513216, “Probing the Open Global Health Chemical Diversity Library for Multistage-Active Starting Points for Next-Generation Antimalarials” (ACS Infect Dis, 2020).

Experiment: Toxicity liver stage against HepG2, at 10uM
Assay type: cell-based
Design: test concentration 10 uM, cell line HepG2-A16-CD81EGFP
Conditions: human, HepG2-A16-CD81EGFP cells; read-out: INHIBITION
Outline: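 Uninfected HepG2-A16-CD81EGFP cells, 3 × 10^3 per well, 1536-well, plated on prespotted compound at 10 μM final, parasite-free screening media added to match infected plates; puromycin 10 μM positive, DMSO 0.5% negative; run in parallel with 48 h PbLuc assay at 37 °C, 5% CO2; viability by CellTiter-Glo luminescence, normalized to controls.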

| SMILES | cytotoxicity at 10 µM [%] |
| --- | --- |
| O=C(CCc1cccs1)NCC1CCCN1c1cccnn1 (stereo not drawn) | -1.9 |
| CCCn1c(C)c(CC(=O)NC)c2c1CC(C)(C)CC2=O | -6.05 |
| CCOC(=O)CCCNC(=O)CN1CCN(c2ncccn2)CC1 | -13.3 |
| O=C(NCC1CC1)C1=NOC2(CCN(Cc3ccc4c(c3)OCO4)C2)C1 (stereo not drawn) | -12.1 |
| c1cc(CN2CC[C@@H]3CN(c4cnccn4)C[C@@H]3C2)ccn1 | -119 |
| Cc1ncoc1C(=O)N1CCCC(C(=O)c2cccc(OC(C)C)c2)C1 (stereo not drawn) | 8.84 |
| O=C(c1ccnc(CC2COc3ccccc3C2)c1)N1CCCC1 (stereo not drawn) | 1.7 |
| CCc1nccn1C1CCCN(C(=O)c2cnn3cccnc23)C1 (stereo not drawn) | -18.2 |
| O=C(Nc1ccc(CC(=O)N2CCCC2)cc1)NC1CC1 | -2.16 |
| O=C(Nc1cnn(CC(=O)N2CCCCO2)c1)c1ccccn1 | -0.0294 |
| CCc1c(C)[nH]c2cc(C3CCN(Cc4ccncc4C)C3)nn2c1=O (stereo not drawn) | -14.1 |
| O=C(NCC[S+]([O-])c1ccccc1)c1ccc2[nH]c(=O)[nH]c2c1 (stereo not drawn) | 3.18 |
| CS(=O)(=O)CCSCc1ccc(Br)c(F)c1 | 0.49 |
| Fc1cnc(N2CCC3(CC2)CN(Cc2ccccn2)CCO3)nc1 | 0.35 |
| COc1ccc2c(c1)CCCN(CC(=O)NCC1CCCO1)C2 (stereo not drawn) | -12 |
| COC(=O)CCNC(=O)c1nnn(-c2ccccc2)c1C(F)(F)F | -4.27 |
| Cc1nc(C)n(CC2CCCN2CC(=O)NCCc2cccs2)n1 (stereo not drawn) | -0.749 |
| COCCn1cc(CC(=O)Nc2nc[nH]n2)c2ccccc21 | -0.145 |
| Cc1ccoc1C(=O)NC1CCN(C(=O)Nc2ccccn2)CC1 | 1.97 |
| O=C1O[C@@H]2CN(Cc3ccncc3)C[C@@H]2N1CCCN1CCOCC1 | -6.13 |
| OC1CCCN(Cc2c(-c3ccco3)[nH]c3ncccc23)C1 (stereo not drawn) | -5.87 |
| CCS(=O)(=O)N1CCC2(CC1)CN(CC1CCOC1)c1ccccc12 (stereo not drawn) | -85.9 |
| COCCN(CCOC)Cc1c(C)nc2ccccc2c1O | 2.08 |

| SMILES | cytotoxicity at 10 µM [%] |
| --- | --- |
| CC(=O)N1CCN(Cc2ccc(C)o2)CC2(CC(=O)N(C)C2)C1 (stereo not drawn) | -2.01 |
| CCCc1n[nH]c(C2CN(C(=O)c3ccnc(C4CC4)n3)CCO2)n1 (stereo not drawn) | -7.49 |
| Cn1c(Cn2ncc(N3CCCC3)cc2=O)nc2ccccc21 | 5.65 |
| c1ccc(Oc2nccc3occc23)c(CN2CCCCC2)c1 | -10.1 |
| c1cc(C2CCN(Cc3ccc4c(c3)OCO4)CC2)ccn1 | -2.98 |
| CNC(=O)[C@@H]1[C@@H](OC(=O)Nc2ccccc2)C(=O)N(C)C12CCNCC2 | 6.38 |
| Cc1ncnc2c1CCN(C(=O)c1cccn1C)CC2 | -75.1 |
| Cc1noc(CN(Cc2ccc3c(c2)OCCO3)Cc2ccco2)n1 | -10.8 |
| CN1CCCC(c2nnc3n2CCN(S(=O)(=O)c2ccccc2Cl)C3)C1 (stereo not drawn) | -2.92 |
| Fc1cccc(F)c1Cn1c(C2CCNCC2)cc2cccnc21 | -3.4 |
| COc1ccc(C2CC(=O)Nc3c2cnn3C2CCCC2)cc1 (stereo not drawn) | -9.41 |
| COc1cccc(CN(C)C(=O)CN2CCN(c3nccs3)CC2)c1 | -3.98 |
| c1cc(CNc2nnc(Cc3ccsc3)o2)cs1 | 0.369 |
| O=C(c1ccccc1)N1CCO[C@@H]2CN(Cc3ccc[nH]3)C[C@@H]2C1 | -98 |
| CCC(O)CN1CCN(C(=O)Cc2c(C)nc(C)[nH]c2=O)CC1 (stereo not drawn) | -19.3 |
| CCc1noc(CN2CCCC2c2noc(C3CC3)n2)n1 (stereo not drawn) | -3.76 |
| CC(=O)N1CCN(C(=O)Cc2cnc(-c3c(Cl)cccc3Cl)s2)CC1 | 7.27 |
| Cc1c(CN2C[C@@H](O)[C@H](Oc3cccc(F)c3)C2)cnn1C | -8.21 |
| CCc1nc(C)cn1C(=O)Nc1ccc(C)cc1 | -1.64 |
| COc1ccc(NC(=O)NC(C)Cn2cccn2)cn1 (stereo not drawn) | -5.72 |
| CSCCCN1CCC(c2nnc(Cn3ccnc3)n2C2CC2)CC1 | 0.872 |
| CCn1nnc(NCc2cc(Cl)cc(Cl)c2OC)n1 | 13.6 |
| Cc1nccn1CC1CCCN1S(=O)(=O)Cc1cccc(F)c1 (stereo not drawn) | -15.8 |

| SMILES | cytotoxicity at 10 µM [%] |
| --- | --- |
| CC(=O)Nc1ccc2nc(CN(C)Cc3snnc3C)ccc2c1 | -12.8 |
| CCN(CC(=O)N(C)C)C(=O)C(C)(C)c1ccc2c(c1)OCCO2 | 1.22 |
| c1cnnc(N2CCCC2CNCc2nc3ccccc3o2)c1 (stereo not drawn) | -10.9 |
| c1cncc(COC[C@@H]2CCC[C@]23CNCCO3)c1 | -96.1 |
| Cn1ncc2c(=O)[nH]c(N3CCCC3c3cccs3)nc21 (stereo not drawn) | -0.53 |
| CC(NC(N)=O)C(=O)NCc1cc(Br)ccc1F (stereo not drawn) | -3.02 |
| CNC(=O)CCS(=O)(=O)Cc1cc(Cl)c2c(c1)OCCCO2 | -6.31 |
| NC(=O)CN1CCOCC(Cc2ccccc2Cl)C1 (stereo not drawn) | 3.18 |
| CCn1cc(CN2CCCN(C(=O)c3ccoc3)CC2)cn1 | -18.8 |
| O=C(NCCCn1cccn1)C1CCC(=O)N(Cc2ccccc2F)C1 (stereo not drawn) | -3.75 |
| Cc1nn(C)c(C)c1C1COCCN1C(=O)c1cnc(N)c(Cl)c1 (stereo not drawn) | -8.21 |
| c1cncc(-c2nc(C3CC3)ncc2-c2ccnc(N3CCCC3)n2)c1 | -2.5 |
| CC1CCCN(Cc2cccc(C(=O)Nc3nccs3)c2)C1 (stereo not drawn) | -5.68 |
| Cc1noc(C(C)C)c1C(=O)NCc1cccnc1 | 3.93 |
| COC(=O)C(NC(=O)COC1CCCCC1)c1ccccc1 (stereo not drawn) | -21.4 |
| CN(C)C(=O)CCN1CC(c2ccccc2)(c2ccccc2)CCC1=O | 0.284 |
| CC1(C)CN=C(N2CCN(CCCN3CCOCC3)CC2)S1 | -17.6 |
| CCc1nc(CCNC(=O)Nc2cc(C(N)=O)sc2C)cs1 | 24.6 |
| O=C(CCNC(=O)C1CCCC1)NCc1ccccc1Cn1cncn1 | -5.63 |
| c1cnc(N2CCOCC3(CCCN(Cc4cc[nH]n4)C3)C2)nc1 (stereo not drawn) | 3.35 |
| Cc1nc(CN2CCCN(C(=O)c3sccc3C#N)CC2)cs1 | -7.98 |
| CCc1nc(CC(=O)N2CCCC2CN2CCCC2)cs1 (stereo not drawn) | 7.27 |
| CN(C)c1nc(NCCc2ccnn2C)ncc1F | -9.83 |

| SMILES | cytotoxicity at 10 µM [%] |
| --- | --- |
| CC(C)c1nc(C(=O)N2CCCC(N)CC2)cs1 (stereo not drawn) | -2.56 |
| COc1cc(NC2CCCNC2)cc(OC)c1 (stereo not drawn) | -9.57 |
| N#Cc1ccc(CS(=O)(=O)NC(=O)COc2ccc3c(c2)CCC3)cc1 | 1.13 |
| CCN(Cc1ccncc1)c1cc(C2CCCNC2)nc(C)n1 (stereo not drawn) | -5.21 |
| COc1ccccc1CC1CCCN(CCN2CCOC2=O)C1 (stereo not drawn) | 6.93 |
| O=C1N(Cc2ccc(F)c(F)c2)CCCC12CCN(C1CCCC1)C2 (stereo not drawn) | -2.8 |
| CCN(CC)S(=O)(=O)c1cc(NC(=O)CCc2cscn2)ccc1C | -0.25 |
| CN(C)S(=O)(=O)NCc1cccnc1Oc1ccc(F)c(F)c1 | 3.05 |
| CC(C)c1nn(C)c(N(C)C)c1CNC1CCN(C2CC2)CC1 | 5.6 |
| COC(=O)Cn1c(C)cc(=O)c2cc(F)ccc21 | 2.63 |
| CC(=O)NCCNC(=O)c1ccc(C)c(-n2cccc2)c1 | -2.04 |
| CN(C)c1ncccc1CN1CCOC(C(=O)Nc2ccccc2)C1 (stereo not drawn) | -29.7 |
| O=C1OCCC1N1CCN(C(=O)Cc2ccccc2Cl)CC1 (stereo not drawn) | -9.2 |
| CC1CCN(C(=O)[C@@H]2C[C@H]3OCC[C@H]3N(Cc3ccoc3)C2)CC1 | -72.5 |
| COc1ccccc1-c1ncc(CN2CCC3(CCNCC3)CC2)cn1 | -1.49 |
| CCOCC1c2c(ncn2C)CCN1C(=O)c1ccoc1 (stereo not drawn) | -103 |
| Cc1cccc(-c2nccnc2C2CCCN(C)C2)c1 (stereo not drawn) | 0.83 |
| COc1ccccc1Oc1ncccc1CNC(=O)C1COC(=O)N1 (stereo not drawn) | -6.01 |
| Cn1cccc(NC(=O)N2CCC(CSc3ccccc3)C2)c1=O (stereo not drawn) | 40.2 |
| Cc1nn(C)c(N2CCOCC2)c1CNC(c1ccccc1)C1CC1 (stereo not drawn) | 4.45 |
| CC(C)NC(=O)CN1CCC2(CC1)OCCO2 | -8.67 |
| Cc1nn(C)c2c(N3CCN(C(=O)C4CCCCC4)CC3)ncnc12 | 12.3 |
| COCCN1CCCC12CCN(Cc1cccnc1OC)CC2 | 15.4 |

| SMILES | cytotoxicity at 10 µM [%] |
| --- | --- |
| Cn1cc(-c2cc(C(F)(F)F)nn2CCC#N)cn1 | 6.5 |
| Cn1cc(CN2CCCC(c3nccnc3-c3cccc(F)c3)C2)cn1 (stereo not drawn) | 0.954 |
| CC(C)CN1C(=O)C2(CCCC2)NC12CCSCC2 | -135 |
| CCc1nc(C2CCCN2C(=O)c2ccc(N(C)C)nn2)no1 (stereo not drawn) | -11.4 |
| CN(Cc1ncnn1C1Cc2ccccc2C1)C1CCS(=O)(=O)C1 (stereo not drawn) | -2.14 |
| O=C(NCC1(O)CCSC1)c1ccoc1 (stereo not drawn) | -12.7 |
| O=C(c1cc2c(s1)CCCC2)N1CCc2nc(C3CCCN3)ncc2C1 (stereo not drawn) | -3.04 |
| CO[C@H]1CCN(S(=O)(=O)c2cccs2)[C@H]1Cc1ccncc1 | -75 |
| CN1CCc2[nH]nc(C(=O)N3CCC4(CCCO4)CC3)c2C1 | -47.1 |
| Cc1ccc(CNC(=O)CN2CCOC(Cn3cncn3)C2)s1 (stereo not drawn) | -8.45 |
| CCCC(C)NC(=O)c1ccc(-c2ccco2)[nH]c1=O (stereo not drawn) | -20 |
| CSc1cccc(CNC(=O)[C@H]2CNC[C@@H](C(=O)N3CCOCC3)C2)c1 | -6.91 |
| Cn1ccnc(Sc2cccc(C#N)c2)c1=O | 4.64 |
| CCOCC1CN(C(=O)c2cnoc2C)Cc2cnn(C)c21 (stereo not drawn) | 0.384 |
| CCOCCN1CCN(Cc2cccc(C(=O)N(C)C)c2)CC1CC (stereo not drawn) | -5.83 |
| NC(=O)C1CCCN(S(=O)(=O)c2cnn(-c3ccccc3)c2)C1 (stereo not drawn) | -66.6 |
| COc1ccc2c(c1)nc1n2[C@@H](CNCc2ccccc2)COC1 | -0.201 |
| COCCN1CCN(S(=O)(=O)C2CC2)Cc2ccc(C)nc21 | 3.38 |
| CC(=O)N1CCC(Cc2cnc(Nc3cc(C)on3)cn2)CC1 | 3.48 |
| CCc1nnc(C(C)N(C)Cc2c(C)nn(-c3ccccc3)c2C)o1 (stereo not drawn) | -9.85 |
| CCCN(CC(=O)OC)S(=O)(=O)c1cnc2c(c1)c(C)nn2C | -2.61 |
